Screening results (PubChem)
GRK2 inh: compounds blocking aptamer binding on GRK2 – biochemical, human GRK2, bead flow cytometry, HTS, primary screen. Beta-adrenergic receptor kinase 1 (Homo sapiens), P25098. FAM-aptamer displacement from GRK2. inhibition of aptamer binding, % at 10 µM. 330,000 compounds, 0.59% hits;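 active means inhibition of aptamer binding above 40%, roughly 3 SD of noise, on plates passing a quality check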;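 further: median bead fluorescence of bound FAM aptamer so fluorescent compounds give negative values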
Arrestin-AP2 inh: inhibitors of beta-arrestin/AP2 binding, primary screen, biochemical, GPCR trafficking, flow cytometry; 340,000 compounds, 0.31% hits; inhibition, % at 10 µM; FITC-arrestin peptide / GST-AP2 beads; AP2 beta2 appendage carries R879A mutation; beta-arrestin 1 C-terminal peptide binding to AP2 beta2-adaptin appendage (human);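 active means inhibition above a set limit, near 3 SD of compounds lacking own fluorescence, cut at about 54% in these data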;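 further: plate controls were DMSO wells for no effect and 5 µM unlabelled arrestin peptide for full effect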
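System: GST-AP2 R879A glutathione beads. Medium: PBS with 0.05% Tween 20 and 0.1% BSA. Also added: FITC-arrestin peptide, 50 nM. Incubation: 12 min plus 1 h, RT. Measured by: high-throughput flow cytometry of beads, ex 488, em 535 nm. Evaluation: percent drop in bead-associated FITC signal.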
NTR1 agonist: agonists of human NTR1, primary screen, imaging, U2OS cells, beta-arrestin-GFP, high content; Neurotensin receptor type 1 (Homo sapiens), P30989; NTR1-U2OS beta-arrestin-GFP spot imaging, agonist mode; activation, % at 20 µM; 330,000 compounds, 0.17% hits; AID 493036, 2011;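 active means activation at or above 40% of the spot to cytoplasm intensity ratio, with at least 20 cells analyzed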;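 further: 0% = DMSO without peptide and 100% = 100 nM NTR1 peptide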
Target sequence (P30989 whole entry, looked up): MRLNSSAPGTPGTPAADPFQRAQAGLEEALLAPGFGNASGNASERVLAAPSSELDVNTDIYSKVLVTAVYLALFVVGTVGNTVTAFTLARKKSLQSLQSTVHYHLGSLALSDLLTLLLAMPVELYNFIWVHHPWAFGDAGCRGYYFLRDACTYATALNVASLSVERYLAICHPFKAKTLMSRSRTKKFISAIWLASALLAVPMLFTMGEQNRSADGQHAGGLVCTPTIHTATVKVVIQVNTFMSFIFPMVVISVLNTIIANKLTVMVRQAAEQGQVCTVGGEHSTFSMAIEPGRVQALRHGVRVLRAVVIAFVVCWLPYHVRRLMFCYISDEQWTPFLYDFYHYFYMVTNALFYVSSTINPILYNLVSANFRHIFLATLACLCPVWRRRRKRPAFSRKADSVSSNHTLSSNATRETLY
Beta2AR agonist: beta2AR agonists driving receptor internalization, primary screen, cell-based, FAP fluorogen, flow cytometry | AID 504454, 2011 | Beta-2 adrenergic receptor (Homo sapiens), P07550 | 340,000 compounds, 0.43% hits | response, % (test concentration not listed) | Am2.2-beta2AR cells;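 active means response above a set limit, near 3 SD of response in nonfluorescent compounds, cut at about 42% in these data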
Hep lipid drop: inhibitors of hepatocyte lipid droplet formation, primary screen, imaging, high-throughput imaging, BODIPY stain; AML12 mouse hepatocytes, oleate lipid droplets; inhibition, % at 6.5 µM; 240,000 compounds, 0.4% hits;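 active means lipid droplet intensity inhibited by at least 50%, with more than 500 cells counted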
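Test system: AML12 hepatocytes (mouse); reagent: oleate loading, 100 µM; dosing: one dose, 6.5 µM compound; incubation: overnight exposure; signal: fluorescence imaging, 20x objective, two fields per well; read-out basis: % inhibition of corrected integrated BODIPY droplet signal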
TAG inh: inhibitors of triacylglycerol accumulation, primary screen, cell-based, uHTS, fluorescence, H9c2; 230,000 compounds, 0.66% hits; inhibition, % at 12.5 µM; H9c2 cells, Nile Red lipid (TAG) fluorescence; cells loaded with 200 µM oleic acid;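 active means pattern-corrected inhibition of lipid staining of at least 50% with the nuclear-stain viability signal not falling by more than 50%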;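 further: 0% = DMSO wells and 100% = triacsin C control wells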
GRK2 CP1: GRK2 aptamer-displacing inhibitors, retest, confirmation, biochemical, cherry pick 1, bead flow cytometry. bead-bound GRK2, FAM-aptamer displacement. aptamer displacement, % at 10 µM. 2,000 compounds, 4% hits. shares compounds with GRK2 inh. AID 504451, 2011;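 active means aptamer displacement above 40%, near three times the noise of non-fluorescent compounds, on plates passing quality checks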;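 further: negative values mostly reflect intrinsic compound fluorescence rather than true enhancement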
Aptamer quench: fluorescent aptamer quenching in GRK2 counter-screen dose response; shares compounds with GRK2 inh; 110 tested, under 10 active; fluorescence change (kMESF span), kMESF (test concentration not listed); Fluorescent RNA aptamer beads, flow cytometry; stronger effect = higher value;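 active means compounds whose bead fluorescence drops by more than 37 kMESF across the dose range, marking them as dye quenchers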
FAM quench CP1: counter-screen for GRK2 aptamer inhibitors: fluorescent aptamer quenchers. shares compounds with GRK2 inh. Carboxyfluorescein RNA aptamer on beads, flow cytometry quenching; stronger effect = lower value. fluorescence response (% of DMSO), % at 10 µM. 2,000 tested, under 10 active;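 active means compounds that quench the bead-bound fluorescent RNA probe, cutting fluorescence to under half of the solvent control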;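 further: counterscreen run without GRK2 so only probe quenching by compound is measured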
GRK2 CP2: GRK2 aptamer-displacing inhibitors, hit retest, confirmation, biochemical, cherry pick 2, bead flow cytometry | AID 504782, 2011 | inhibition of aptamer binding, % at 10 µM | 360 tested, under 10 active | shares compounds with GRK2 inh | bead-bound GRK2, FAM-aptamer displacement;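 active means inhibition of aptamer binding above 40%, about triple the noise seen with nonglowing compounds, on plates passing quality control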;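 further: negative values mostly come from compounds that fluoresce themselves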
FAM quench SP: counter-screen for GRK2 binding hits: quenchers of fluorescent RNA aptamer. 360 tested, under 10 active. fluorescence response vs DMSO, % at 10 µM. shares compounds with GRK2 inh. carboxyfluorescein RNA aptamer beads, flow cytometry quenching; stronger effect = lower value;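 active means response vs DMSO under 50%, meaning signal dropped by over half, treated as fluorescence quencher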;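 further: labelled aptamer on streptavidin beads without GRK2 as a quench counter-screen; 100% = bead fluorescence of DMSO wells and lower means quenching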
The depositor's hits bear a star; . = not tested or not shown. Sampled rows, rich in hits. Any-hit rate of the full collection: about 2%.

SMILES	GRK2 inh	Arrestin-AP2 inh	NTR1 agonist	Beta2AR agonist	Hep lipid drop	TAG inh	GRK2 CP1	FAM quench CP1	others
COc1cc(/C=C/C(=O)NCC2CCCCC2)cc(OC)c1OC	63.0*	-7.7	0.2	-1.9	13.6	.	-0.4	106.0
O=S(CC(O)c1ccccc1)c1ccccc1 (configuration not stated)	.	.	.	.	.	3.0	.	.
COc1cccc(NC(=O)CNC(=O)[C@@H]2Cc3ccccc3CN2C(=O)OC(C)(C)C)c1	3.0	-1.1	0.4	-0.6	4.6	.	.	.
O=C(NCc1cccnc1)C1CCCN(Cc2cnn(-c3ccccc3)c2-n2cccc2)C1 (configuration not stated)	0.0	2.4	0.8	-6.3	-4.7	.	-0.9	103.5
COc1ccc(C=NNc2ccc(S(=O)(=O)Nc3ccccc3C(=O)O)cc2[N+](=O)[O-])c(OC)c1	4.0	-1.9	5.8	-9.9	.	5.9	.	.
CCOC(=O)CC(NS(=O)(=O)c1ccc2[nH]cc(C(=O)O)c(=O)c2c1)c1ccc(OCC)c(OC)c1 (configuration not stated)	89.0*	-12.5	2.2	-4.6	-66.6	.	70.2*	99.8	Aptamer quench=-122
CCOc1ccc2nc(NC(=O)CCn3cccc3)sc2c1	34.0	2.7	1.4	6.5	.	8.2	2.8	98.0
COc1ccc(C(=O)Nc2ccccc2NC(=O)c2ccco2)cc1OC	44.0*	6.1	-1.9	-4.2	.	1.7	2.6	96.7
O=C(NCc1ccco1)C1CCN(S(=O)(=O)c2cccc([N+](=O)[O-])c2)CC1	0.0	8.1	-1.4	-0.1	4.8	.	.	.
O=C(NC1CCCCC1)N1CCSC1=Nc1ccccc1	43.0*	17.4	35.4	12.7	.	-3.6	1.3	93.1
CNc1snc(C)c1C(=O)OCC(=O)c1ccc(Cl)cc1	51.0*	-0.2	-2.8	5.3	.	-25.5	6.3	91.0
CCN(CC)S(=O)(=O)c1ccc(N2CCOCC2)c(NC(=O)CC23CC4CC(CC(Br)(C4)C2)C3)c1	100.0*	-11.1	5.5	-1.1	-7.2	.	.	.	GRK2 CP2=0.2;FAM quench SP=96.0
Cc1cccc(C(=O)NNC(=O)c2c(O)c3ccccc3n(C)c2=O)c1	0.0	0.7	0.2	-2.5	-6.5	.	.	.
CC(C)C(c1nnnn1C(C)(C)C)N1CCOCC1 (configuration not stated)	47.0*	0.3	-2.1	-1.1	3.8	5.4	-4.3	95.8
CN(Cc1ccccc1)C(=O)CCS(=O)(=O)c1ccc2c(c1)NC(=O)CS2	5.0	-4.1	-0.7	-0.7	20.5	.	.	.	GRK2 CP2=5.3;FAM quench SP=100.0
COc1cccc(C2c3cc4c(cc3OC(N3CCOCC3)C2C)OCO4)c1O (configuration not stated)	.	7.3	.	-0.2	.	-8.3	.	.
COc1ccccc1-c1nnc(SCC(=O)NC2CC2)n1C	86.0*	-11.6	-0.3	-7.5	.	1.5	2.9	96.1
CC[C@]12c3[nH]c4ccc(Cl)cc4c3CCN1C(=O)[C@@H](CC(=O)NCCc1ccccn1)C[C@@H]2C(=O)N1CCN(C(=O)c2ccco2)CC1	2.0	17.9	3.4	0.3	.	103.3	.	.
CCC(C)NC(=O)CNC(=O)c1nn(-c2ccc(OC)c(Cl)c2)c(=O)c2ccccc12 (configuration not stated)	0.0	-8.7	-1.2	1.1	4.2	.	-3.3	100.7
Cc1ccc(S(=O)(=O)N2CCCC(C(=O)NCCc3ccc(S(N)(=O)=O)cc3)C2)cc1 (configuration not stated)	0.0	5.4	1.1	-10.5	-0.6	.	.	.
COCCn1c(C)cc(C(=O)COC(=O)c2ccc([N+](=O)[O-])o2)c1C	4.0	10.4	0.3	0.1	-8.9	44.3	.	.
CCCC1(c2ccccc2)NC(=O)N(CC(=O)N(C)Cc2c(F)cccc2Cl)C1=O (configuration not stated)	0.0	-8.2	-0.9	6.3	37.1	.	.	.
O=C(NCCC1=CCCCC1)C1CCN(c2nnc(-n3cccc3)s2)CC1	3.0	-9.0	2.3	-18.8	14.8	11.2	-1.8	97.8
CN1CCN(C(=S)SCC(=O)Nc2nc(-c3ccccc3)c(-c3ccccc3)o2)CC1	100.0*	11.7	1.3	-8.4	12.9	.	.	.	GRK2 CP2=-3.9;FAM quench SP=98.0
CCOc1ccc(/C=C/C(=O)OC(C)C(=O)NC2CCCCC2C)cc1OC (configuration not stated)	1.0	2.6	0.5	-5.0	.	-0.8	.	.
SMILES	GRK2 inh	Arrestin-AP2 inh	NTR1 agonist	Beta2AR agonist	Hep lipid drop	TAG inh	GRK2 CP1	FAM quench CP1	others
CC(=O)c1cccc(S(=O)(=O)N2CCC(C(=O)Oc3ccc(-c4nnco4)cc3)CC2)c1	0.0	0.8	-1.1	-3.2	.	-18.8	.	.
CC(CNC(=O)CN1C(=O)NC2(CCCCC2)C1=O)c1ccccc1 (configuration not stated)	16.0	2.9	-1.8	-4.2	.	-10.5	.	.
O=C1CCN(S(=O)(=O)c2cc(C(F)(F)F)ccc2Cl)CC1	3.0	-2.1	1.2	-1.4	.	-2.3	.	.
CC(=O)c1ccc(Nc2ccc(-c3ccccc3C)nn2)cc1	0.0	-5.0	-0.8	-12.6	48.2	.	.	.
Cc1cc(Br)c2c(c1)C1(OCCO1)C(=O)N2	0.0	2.6	2.1	-2.2	.	.	.	.
CCCCOC(=O)c1cc(C)nc2ccc(Br)cc12	17.0	-6.7	4.4	4.5	0.9	.	-0.7	94.5
Cc1cnc(C(=O)OCC(=O)N(Cc2ccccc2)C(C)C)cn1	42.0*	0.4	0.5	6.0	-1.1	0.5	5.3	96.8
